Common to all, as to assay type: functional, Homo sapiens
The test system of test [1] is A-431. Nature of the test: (§1) The compound was tested in vitro for antiproliferative activity against A431 tumor cell lines. The arrangement: concentration or dose not given beside the values. Put shortly:
(§2)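 Human tumor cell lines were exposed to the conjugates for 24 h at 50 µg/mL. Surviving cells converted the tetrazolium salt MTT to formazan, and OD was read at 570 nm. Values are percent inhibition relative to untreated cells (0%), given as the mean ± SD of at least three parallels. The methods also list 20, 50 and 100 µg/mL and 24 or 48 h exposures.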

Another test has as its system A2058. Nature of the test: The compound was tested in vitro for antiproliferative activity against A2058 tumor cell lines. The arrangement: concentration or dose not given beside the values. Put shortly: as §2
The subject of another test is Faza 967 cell clone 2/T1. Nature of the test: The compound was tested in vitro for antiproliferative activity against Faza 967 clone2/T1 tumor cell lines. The arrangement: concentration or dose not given beside the values.
For a further test, the system named is Faza 967 clone 2. Nature of the test: The compound was tested in vitro for antiproliferative activity against Faza 967 clone2 tumor cell lines. The arrangement: concentration or dose not given beside the values.
The test system of the next test is HT-29. Nature of the test: The compound was tested in vitro for antiproliferative activity against HT-29 tumor cell lines. The arrangement: concentration or dose not given beside the values. Put shortly:
as §2

A further test relates to PC-3. The test can be described thus: The compound was tested in vitro for antiproliferative activity against PC3 tumor cell lines. Put shortly:
as §2

A further test concerns SW-620. The test can be described thus: The compound was tested in vitro for antiproliferative activity against […] tumor cell lines. The gist of the method:
as §2

Test [2] deals with A-431. The description is as §1. Put shortly: as §2

SMILES strings stand for the structures.

On to `CCCCCCCCC(NC(=O)[C@@H](NC(=O)[C@H](CSCNC(C)=O)NC(=O)[C@H](CCCCN)NC(=O)[C@@H](Cc1c[nH]c2ccccc12)NC(=O)[C@@H](NC(=O)[C@H](CSCNC(C)=O)NC(=O)[C@H](N)Cc1ccccc1)c1ccc(O)cc1)[C@@H](C)O)C(=O)NCC(=O)O` (some centres not stated), for which the Inhibition (as a rule, the share of the control response that was lost under treatment) in the test on A-431 [1] was 76%; with A2058, 97%; in the test on Faza 967 cell clone 2/T1, 90%; in the test on Faza 967 clone 2, 92%; in the test on HT-29 it was 93%.
With `CCCCCCCCC(N)C(=O)N[C@H](Cc1ccccc1)C(=O)N[C@H]1CSSC[C@@H](C(=O)N[C@H](C(N)=O)[C@@H](C)O)NC(=O)[C@H](CCCCN)NC(=O)[C@@H](Cc2c[nH]c3ccccc23)NC(=O)[C@H](c2ccc(O)cc2)NC1=O` (some centres not stated), the Inhibition in the test on PC-3 amounted to 42%; in the test with SW-620, 95%.
Turning to `CCCCCCCCCCCCCCCCC(N)C(=O)N[C@H](Cc1ccccc1)C(=O)N[C@@H](CSCNC(C)=O)C(=O)N[C@H](C(=O)N[C@H](Cc1c[nH]c2ccccc12)C(=O)N[C@@H](CCCCN)C(=O)N[C@@H](CSCNC(C)=O)C(=O)N[C@H](C(N)=O)[C@@H](C)O)c1ccc(O)cc1` (some centres not stated), the Inhibition in the test with A-431 [1] is reported as 83%; with A2058, 60%; in the test with Faza 967 cell clone 2/T1, 88%; with Faza 967 clone 2, 93%; with HT-29, 20%.
As for `CCCCCCCCCCC(N)C(=O)N[C@H](Cc1ccccc1)C(=O)N[C@H]1CSSC[C@@H](C(=O)N[C@H](C(N)=O)[C@@H](C)O)NC(=O)[C@H](CCCCN)NC(=O)[C@@H](Cc2c[nH]c3ccccc23)NC(=O)[C@H](c2ccc(O)cc2)NC1=O` (some centres not stated), the Inhibition was 5% in the test with PC-3 and 65% with SW-620.
With `CCCCCCCCCCC(N)C(=O)NCC(=O)NCC(=O)N[C@H](Cc1ccccc1)C(=O)N[C@H]1CSSC[C@@H](C(=O)N[C@H](C(N)=O)[C@@H](C)O)NC(=O)[C@H](CCCCN)NC(=O)[C@@H](Cc2c[nH]c3ccccc23)NC(=O)[C@H](c2ccc(O)cc2)NC1=O` (some centres not stated), the Inhibition in the test on A-431 [1] came out at 48%; in the test with A2058 it was 35%; with Faza 967 cell clone 2/T1, 43%; with Faza 967 clone 2, 33%; in the test on HT-29, 50%.
For the molecule `CC(=O)NCSC[C@H](NC(=O)[C@H](N)Cc1ccccc1)C(=O)N[C@H](C(=O)N[C@H](Cc1c[nH]c2ccccc12)C(=O)N[C@@H](CCCCN)C(=O)N[C@@H](CSCNC(C)=O)C(=O)N[C@H](C(N)=O)[C@@H](C)O)c1ccc(O)cc1`, the Inhibition with A-431 [1] is listed as 34%; in the test with A2058 it was 30%; in the test with Faza 967 cell clone 2/T1, 0%; in the test on Faza 967 clone 2, 10%; in the test on HT-29, 80%.
As to `CCCCCCCCCCCCC(NC(=O)CCC(=O)NC1OC(O)C(O)C(O)C1O)C(=O)N[C@H](Cc1ccccc1)C(=O)N[C@H]1CSSC[C@@H](C(=O)N[C@H](C(N)=O)[C@@H](C)O)NC(=O)[C@H](CCCCN)NC(=O)[C@@H](Cc2c[nH]c3ccccc23)NC(=O)[C@H](c2ccc(O)cc2)NC1=O` (some centres not stated), the Inhibition with A2058 turned out to be 100%; in the test on HT-29 it was 30%; with PC-3, 55%.
With `CCCCCCCCCCCCC(N[C@H](Cc1ccccc1)C(=O)N[C@@H](CSCNC(C)=O)C(=O)N[C@H](C(=O)N[C@H](Cc1c[nH]c2ccccc12)C(=O)N[C@@H](CCCCN)C(=O)N[C@@H](CSCNC(C)=O)C(=O)N[C@H](C(N)=O)[C@@H](C)O)c1ccc(O)cc1)C(=O)NC1OC(O)C(O)C(O)C1O` (some centres not stated), the Inhibition amounted to 32% in the test with A-431 [1]; 62% with A2058; 50% with Faza 967 cell clone 2/T1; 61% in the test on Faza 967 clone 2; 39% with HT-29.
Regarding `CCCCCCCCC(N)C(=O)NC(CCCCCCCC)C(=O)N[C@H](Cc1ccccc1)C(=O)N[C@@H](CSCNC(C)=O)C(=O)N[C@H](C(=O)N[C@H](Cc1c[nH]c2ccccc12)C(=O)N[C@@H](CCCCN)C(=O)N[C@@H](CSCNC(C)=O)C(=O)N[C@H](C(N)=O)[C@@H](C)O)c1ccc(O)cc1` (some centres not stated), the Inhibition in the test with A2058 was found to be 68%; in the test on Faza 967 cell clone 2/T1, 95%; in the test on Faza 967 clone 2, 96%; in the test on HT-29, 60%.
With `CCCCCCCCCCCCCCCCCCC(N)C(=O)N[C@H](Cc1ccccc1)C(=O)N[C@@H](CSCNC(C)=O)C(=O)N[C@H](C(=O)N[C@H](Cc1c[nH]c2ccccc12)C(=O)N[C@@H](CCCCN)C(=O)N[C@@H](CSCNC(C)=O)C(=O)N[C@H](C(N)=O)[C@@H](C)O)c1ccc(O)cc1` (some centres not stated), the Inhibition with A2058 is recorded as 34%; in the test with Faza 967 cell clone 2/T1, 87%; in the test on Faza 967 clone 2, 71%; in the test on HT-29, 50%.
With `CCCCCCCCCCCCC(N)C(=O)N[C@H](Cc1ccccc1)C(=O)N[C@@H](CSCNC(C)=O)C(=O)N[C@H](C(=O)N[C@H](Cc1c[nH]c2ccccc12)C(=O)N[C@@H](CCCCN)C(=O)N[C@@H](CSCNC(C)=O)C(=O)N[C@H](C(=O)NC1OC(C(N)=O)C(O)C(O)C1O)[C@@H](C)O)c1ccc(O)cc1` (some centres not stated), the Inhibition with A-431 [1] is reported as 10%; with A2058, 2%; in the test with Faza 967 cell clone 2/T1 it was 17%; with Faza 967 clone 2, 23%; in the test with HT-29, 18%.
As to `CCCCCCCCCCC(N)C(=O)N[C@H](Cc1ccccc1)C(=O)N[C@@H](CSCNC(C)=O)C(=O)N[C@H](C(=O)N[C@H](Cc1c[nH]c2ccccc12)C(=O)N[C@@H](CCCCN)C(=O)N[C@@H](CSCNC(C)=O)C(=O)N[C@H](C(=O)NC1OC(C(N)=O)C(O)C(O)C1O)[C@@H](C)O)c1ccc(O)cc1` (some centres not stated), the Inhibition with A-431 [1] is 50%; in the test on A2058 it was 80%; in the test on Faza 967 cell clone 2/T1, 29%; in the test with Faza 967 clone 2 it was 19%; in the test with HT-29, 36%.
Turning to `CC(=O)NCSC[C@H](NC(=O)[C@H](N)Cc1ccccc1)C(=O)N[C@H](C(=O)N[C@H](Cc1c[nH]c2ccccc12)C(=O)N[C@@H](CCCCN)C(=O)N[C@@H](CSCNC(C)=O)C(=O)N[C@H](C(=O)NC1OC(C(N)=O)C(O)C(O)C1O)[C@@H](C)O)c1ccc(O)cc1` (some centres not stated), the Inhibition is listed as 90% with A-431 [1]; 88% in the test on A2058; 90% in the test on Faza 967 cell clone 2/T1; 93% with Faza 967 clone 2; 85% in the test with HT-29.
Turning to `C[C@@H](O)[C@H](NC(=O)C1CSSCC(NC(=O)[C@H](N)Cc2ccccc2)C(=O)N[C@@H](c2ccc(O)cc2)C(=O)NC(Cc2c[nH]c3ccccc23)C(=O)N[C@@H](CCCCN)C(=O)N1)C(N)=O` (single isomer, unassigned), the Inhibition worked out at 100% with A-431 [2]; 96% with A2058; 100% with Faza 967 cell clone 2/T1; 100% with Faza 967 clone 2; 76% with HT-29; 90% in the test with PC-3. In the test on SW-620, this molecule gave an Inhibition of 90%.

The record behind these values is ChEMBL document CHEMBL1132408, “Novel lipoamino acid- and liposaccharide-based system for peptide delivery: application for oral administration of tumor-selective somatostatin analogues” (J Med Chem, 1999).
